Reference: ChEMBL document CHEMBL5370586 (J Nat Prod, 2023)
Active and inactive are the calls of the source. The calls are words filed in the database; no cut-off is given here.

Key:
PC-3 [1] = assay: Induction of apoptosis in human PC-3 cells assessed as late apoptotic cells at 1 to 10 uM incubated for 72 hrs by YO-PRO and propidium iodide staining based high content imaging fluorescence microscopic analysis; type: functional, cell-based; details: dose 1-10 µM
Summary of the method: (§1)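 DU145 or PC-3 cells seeded at 2 × 10^3 per well and given CBD at 1, 5 or 10 μM with serum for 72 h; staurosporine as positive control. Stained 30 min with Hoechst 33342 (1:5000), YO-PRO-1 (1:1000) and PI (1:1000). High-content imaging with a 63× water objective. Hoechst gave confluency, nucleus area and circularity; YO-PRO/PI gave healthy, early and late apoptotic fractions.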

DU-145 [2] = assay: Induction of cell death in human DU-145 cells assessed as reduction in cell nucleus circularity at 1 to 10 uM measured after 72 hrs by Hoechst 33342 staining based high content imaging fluorescence microscopic analysis; type: functional; details: dose 1-10 µM; summary of the method: as §1
DU-145 [3] = assay: Antiproliferative activity against human DU-145 cells assessed as reduction in cell viability incubated for 72 hrs in serum deprivation condition by MTT assay; type: functional, cell-based; details: DU-145, 72 h
Summary of the method: (§2)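 Cells seeded at 1 × 10^3 (DU145, PC-3), 6 × 10^3 (LNCaP), 2 × 10^3 (PWR-1E) or 4.5 × 10^3 (RWPE-1) per well and left to adhere 24 h. CBD (0–100 μM) then given for 72 h in serum-free medium. MTT added for 3 h at 37 °C, formazan dissolved in DMSO, absorbance read at 570 nm. Viability is % of vehicle; IC50 by nonlinear regression; at least three independent experiments.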

DU-145 [4] = assay: Antiproliferative activity against human DU-145 cells assessed as reduction in cell confluency at 5 to 10 uM measured after 72 hrs by Hoechst 33342 staining based high content imaging fluorescence microscopic analysis; type: functional; details: dose 5-10 µM; summary of the method: as §1
PC-3 [5] = assay: Induction of cell death in human PC-3 cells assessed as reduction in cell nucleus area at 1 to 10 uM measured after 72 hrs by Hoechst 33342 staining based high content imaging fluorescence microscopic analysis; type: functional; details: dose 1-10 µM; summary of the method: as §1
PWR-1E [6] = assay: Induction of cell death in human PWR-1E cells assessed as reduction in nucleus circularity at 1 to 10 uM incubated for 72 hrs by Hoechst 33342 staining based high-content fluorescence microscopy; type: toxicity; details: dose 1-10 µM
PC-3 [7] = assay: Anti-invasive activity against human PC-3 cells assessed as increase in E-cadherin protein expression incubated for 48 hrs by Western blotting analysis; type: functional
PC-3 [8] = assay: Induction of apoptosis in human PC-3 cells assessed as early apoptotic cells at 1 to 10 uM incubated for 72 hrs by YO-PRO and propidium iodide staining based high content imaging fluorescence microscopic analysis; type: functional, cell-based; details: dose 1-10 µM; summary of the method: as §1
DU-145 [9] = assay: Induction of cell cycle arrest in human DU-145 cells assessed as arrest in G1/S phase by measuring reduction in CDK2 protein expression at IC50 concentration incubated for 48 hrs by Western blotting analysis; type: functional, cell-based
Summary of the method: (§3)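 DU145 or PC-3 cells seeded at 5 × 10^4 per well and given CBD for 48 h. Lysed in ice-cold RIPA with protease/phosphatase inhibitor; 40 μg protein per lane, SDS-PAGE, PVDF transfer, milk block. Primary antibodies overnight at 4 °C, then HRP secondary 1 h at room temperature, chemiluminescence. Densitometry normalised to loading control, then to vehicle; at least three experiments.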

PC-3 [10] = assay: Anti-invasive activity against human PC-3 cells assessed as reduction in MMP-3 protein secretion incubated for 48 hrs by ELISA analysis; type: functional, cell-based
PC-3 [11] = assay: Antiproliferative activity against human PC-3 cells assessed as reduction in cell count at IC50 concentration incubated for 48 hrs by flow cytometry analysis; type: functional, cell-based
Summary of the method: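 Six-well seeding at 4 × 10^4 (DU145) or 3 × 10^4 (PC-3) cells per well; CBD for 48 h. Supernatant and trypsinised adherent cells pooled and resuspended in ice-cold PBS. Cells counted by flow cytometry with forward/side scatter gating; at least three independent experiments.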

PC-3 [12] = assay: Antiproliferative activity against human PC3 cells assessed as reduction in cell viability incubated for 72 hrs in serum deprivation condition by MTT assay; type: functional, cell-based; details: PC-3, 72 h; summary of the method: as §2
PWR-1E [13] = assay: Induction of apoptosis in human PWR-1E cells assessed as late apoptotic cells at 1 to 10 uM incubated for 72 hrs by YO-PRO and propidium iodide staining based high content imaging fluorescence microscopic analysis; type: toxicity, cell-based; details: dose 1-10 µM
Summary of the method: (§4)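 PWR-1E cells seeded at 2 × 10^3 per well and given CBD at 1, 2 or 10 μM without serum for 72 h. Stained with Hoechst 33342, YO-PRO-1 and PI, then imaged by high-content microscopy. Scored for confluency and for healthy, early and late apoptotic fractions; at least three independent experiments.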

DU-145 [14] = assay: Antiproliferative activity against human DU-145 cells assessed as reduction in cell viability incubated for 72 hrs in presence of SR141716 by MTT assay; type: functional, cell-based
Summary of the method: (§5)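 DU145 or PC-3 cells pretreated 1 h with SR141716 (CB1 antagonist), SR144528 (CB2 antagonist), capsazepine (TRPV1 antagonist) or LPI (GPR55 agonist), then given CBD for 72 h. MTT read-out as % of vehicle. Compared with CBD alone by t-test; at least three independent experiments.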

[15] = target: Serine/threonine-protein kinase AKT (Homo sapiens) (UniProt P31751+Q9Y243+P31749); assay: Inhibition of AKT phosphorylation in human PC-3 cells at IC50 concentration incubated for 48 hrs by Western blot analysis; type: cell-based
Summary of the method: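 Cells seeded at 5 × 10^4 per well and treated 48 h with an IC50 dose of CBD in DU145 or PC-3. Lysed in ice-cold RIPA with protease/phosphatase inhibitor. 40 μg protein per lane on SDS-PAGE, then PVDF. Probed overnight at 4 °C for phospho-AKT and total AKT, HRP detection. Densitometry normalised to loading control, then to vehicle. Mean ± SD, ≥3 experiments, t-test.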

PC-3 [16] = assay: Inhibition of cell invasion in human PC-3 cells incubated for 48 hrs by crystal violet staining based microscopic analysis relative to control; type: functional
DU-145 [17] = assay: Antiproliferative activity against human DU-145 cells assessed as reduction in cell viability incubated for 72 hrs in presence of capsazepine by MTT assay; type: functional, cell-based; summary of the method: as §5
PC-3 [18] = assay: Induction of cell cycle arrest in human PC-3 cells assessed as arrest in G1/S phase by measuring reduction in CDK2 protein expression at IC50 concentration incubated for 48 hrs by Western blotting analysis; type: functional, cell-based; summary of the method: as §3
PC-3 [19] = assay: Antiproliferative activity against human PC-3 cells assessed as reduction in cell colonies incubated for 48 hrs detached and reseeded without compound and measured after 7 days by glutaraldehyde/crystal violet staining based clonogenic assay relative to control; type: functional; set-up: scale not given: the % may be the effect or the level left
Summary of the method: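 PC-3 cells left to adhere 24 h, then treated 48 h. Detached and reseeded at 500 cells per well without drug, then grown 7 days at 37 °C, 5% CO2, with medium changed every 2–3 days. Colonies fixed and stained with glutaraldehyde/crystal violet and counted.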

DU-145 [20] = assay: Induction of cell cycle arrest in human DU-145 cells assessed as arrest in G2/M phase by measuring reduction in CDK1 protein expression at IC50 concentration incubated for 48 hrs by Western blotting analysis; type: functional, cell-based; summary of the method: as §3
DU-145 [21] = assay: Induction of cell cycle arrest in human DU-145 cells assessed as arrest in G1/S phase by measuring reduction in cyclin D3 protein expression at IC50 concentration incubated for 48 hrs by Western blotting analysis relative to control; type: functional; set-up: scale not given: the % may be the effect or the level left; summary of the method: as §3
PC-3 [22] = assay: Anti-invasive activity against human PC-3 cells assessed as reduction in MMP-1 protein secretion incubated for 48 hrs by ELISA analysis; type: functional, cell-based
DU-145 [23] = assay: Induction of cell cycle arrest in human DU-145 cells assessed as arrest in G2/M phase by measuring reduction in CDK7 protein expression at IC50 concentration incubated for 48 hrs by Western blotting analysis; type: functional, cell-based; summary of the method: as §3
DU-145 [24] = assay: Antiproliferative activity against human DU-145 cells assessed as reduction in cell viability incubated for 72 hrs in presence of 10% FBS by MTT assay; type: functional, cell-based; details: DU-145, 72 h
Summary of the method: (§6)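 Cells left to adhere 24 h, then exposed to CBD (0–100 μM) for 72 h in medium with 10% FBS. MTT incubation 3 h at 37 °C, DMSO solubilisation, A570. Viability relative to vehicle; IC50 from nonlinear regression; at least three independent experiments.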

PC-3 [25] = assay: Antiproliferative activity against human PC-3 cells assessed as reduction in cell viability incubated for 72 hrs in presence of 10% FBS by MTT assay; type: functional, cell-based; details: PC-3, 72 h; summary of the method: as §6
PC-3 [26] = assay: Antiproliferative activity against human PC-3 cells assessed as reduction in cell confluency at 10 uM measured after 72 hrs by Hoechst 33342 staining based high content imaging fluorescence microscopic analysis; type: functional; summary of the method: as §1
PC-3 [27] = assay: Induction of cell cycle arrest in human PC-3 cells assessed as arrest in G1/S phase by measuring reduction in cyclin D3 protein expression at IC50 concentration incubated for 48 hrs by Western blotting analysis relative to control; type: functional, cell-based; summary of the method: as §3
PWR-1E [28] = assay: Induction of apoptosis in human PWR-1E cells assessed as early apoptotic cells at 1 to 10 uM incubated for 72 hrs […] and propidium iodide staining based high content imaging fluorescence microscopic analysis; type: toxicity, cell-based; details: dose 1-10 µM; summary of the method: as §4

Chain of Serine/threonine-protein kinase AKT (Homo sapiens) (P31749 whole entry, looked up): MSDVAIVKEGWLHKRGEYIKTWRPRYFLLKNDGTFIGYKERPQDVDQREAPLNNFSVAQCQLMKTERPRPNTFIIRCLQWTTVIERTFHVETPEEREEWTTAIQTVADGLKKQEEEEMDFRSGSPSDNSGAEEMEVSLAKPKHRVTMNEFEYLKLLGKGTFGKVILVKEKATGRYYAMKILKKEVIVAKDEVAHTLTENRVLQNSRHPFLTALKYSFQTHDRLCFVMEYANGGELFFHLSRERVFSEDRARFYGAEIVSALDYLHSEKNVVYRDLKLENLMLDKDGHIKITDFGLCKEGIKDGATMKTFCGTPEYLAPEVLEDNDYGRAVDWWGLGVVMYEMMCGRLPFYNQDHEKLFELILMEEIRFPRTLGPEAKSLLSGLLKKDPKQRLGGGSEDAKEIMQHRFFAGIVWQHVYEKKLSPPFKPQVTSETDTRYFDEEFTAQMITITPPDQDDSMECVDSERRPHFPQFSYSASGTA
Chain of Serine/threonine-protein kinase AKT (Homo sapiens) (P31751 whole entry, looked up): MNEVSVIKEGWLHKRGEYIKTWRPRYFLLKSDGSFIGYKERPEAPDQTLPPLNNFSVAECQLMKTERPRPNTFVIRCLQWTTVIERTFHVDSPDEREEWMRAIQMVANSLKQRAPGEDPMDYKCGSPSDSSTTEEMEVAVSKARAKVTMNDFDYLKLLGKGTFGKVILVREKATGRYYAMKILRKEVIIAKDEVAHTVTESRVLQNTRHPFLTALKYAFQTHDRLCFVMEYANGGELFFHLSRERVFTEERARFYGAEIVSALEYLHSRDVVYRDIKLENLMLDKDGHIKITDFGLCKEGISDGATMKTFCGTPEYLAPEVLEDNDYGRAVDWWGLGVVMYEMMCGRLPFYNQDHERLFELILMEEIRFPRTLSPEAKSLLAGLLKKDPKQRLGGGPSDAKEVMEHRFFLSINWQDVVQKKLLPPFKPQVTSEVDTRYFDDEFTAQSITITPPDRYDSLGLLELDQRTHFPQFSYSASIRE
Chain of Serine/threonine-protein kinase AKT (Homo sapiens) (Q9Y243 whole entry, looked up): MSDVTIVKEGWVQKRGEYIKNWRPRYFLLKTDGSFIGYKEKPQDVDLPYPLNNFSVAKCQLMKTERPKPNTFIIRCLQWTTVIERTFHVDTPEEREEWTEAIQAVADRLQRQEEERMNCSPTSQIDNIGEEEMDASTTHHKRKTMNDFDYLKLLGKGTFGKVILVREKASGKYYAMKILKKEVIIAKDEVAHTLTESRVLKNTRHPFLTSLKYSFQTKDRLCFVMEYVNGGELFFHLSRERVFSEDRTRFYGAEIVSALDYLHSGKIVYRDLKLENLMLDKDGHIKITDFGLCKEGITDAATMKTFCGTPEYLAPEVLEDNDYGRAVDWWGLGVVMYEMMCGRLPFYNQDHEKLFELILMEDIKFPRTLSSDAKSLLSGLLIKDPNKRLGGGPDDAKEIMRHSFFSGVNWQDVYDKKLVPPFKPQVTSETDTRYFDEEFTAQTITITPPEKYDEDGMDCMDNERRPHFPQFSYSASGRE

C=C(C)[C@@H]1CCC(C)=C[C@H]1c1c(O)cc(CCCCC)cc1O [CANNABIDIOL]
Activity (PC-3 [1]): inactive
Activity (DU-145 [2]): inactive
IC50 (DU-145 [3]): 1.5 µM
Activity (DU-145 [4]): Active
Activity (PC-3 [5]): inactive
Activity (PWR-1E [6]): Toxic
Activity (PC-3 [7]): >2
Activity (PC-3 [8]): inactive
Activity (DU-145 [9]): Active
Activity (PC-3 [10]): inactive
Activity (PC-3 [11]): Active
IC50 (PC-3 [12]): 2.9 µM
Activity (PWR-1E [13]): Toxic
Activity (DU-145 [14]): Active
inhibition [15]: inactive
inhibition (INH) (PC-3 [16]): ~30%
Activity (DU-145 [17]): Active
Activity (PC-3 [18]): Active
Activity (PC-3 [19]): ~25%
Activity (DU-145 [20]): Active
Activity (DU-145 [21]): ~20%
Activity (PC-3 [22]): inactive
Activity (DU-145 [23]): inactive
IC50 (DU-145 [24]): 12.3 µM
IC50 (PC-3 [25]): 10.5 µM
Activity (PC-3 [26]): Active
Activity (PC-3 [27]): Active
Activity (PWR-1E [28]): Toxic
